In ChEMBL document CHEMBL3397015, “Naturally occurring polyphenol, morin hydrate, inhibits enzymatic activity of N-methylpurine DNA glycosylase, a DNA repair enzyme with various roles in human disease” (Bioorg Med Chem, 2015) one finds IC50, Activity and inhibition data, which are given here for nine molecules.

“And” between values parts separate entries of the source, which are not always exact repeats. Identical values can stand only once. Counter-ions that a name gives are not always drawn. The source made the active and inactive calls. The calls are words filed in the database; no cut-off is given here.

Data set [1] concerns the target T1, DNA-3-methyladenine glycosylase (Homo sapiens, UniProt P29372). Description: Inhibition of human purified MPG pre-incubated with compound for 10 mins followed by addition of 1,N6 ethenoadenine containing 32P-labeled duplex oligonucleotide substrates by gel-based excision activity assay. An outline of the steps: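 Purified hMPG (2.3 nM) pre-incubated 10 min at room temperature with a range of compound concentrations. Then 7 nM εA ³²P-duplex substrate, 10 min at 37°C, in HEPES pH 7.9 buffer with 150 mM NaCl. Heat stop, APE1 cleavage of AP sites. Products resolved on 7 M urea/20% PAGE and bands quantified; IC50 from the concentration series.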

Data set [2] in a line: Binding affinity to ethenoadenine containing 5'-TCGAGGATCCTGAGCTCGAGTCGACGXTCGCGAATTCTGCGGATCCAAGC-3' duplex oligonucleotide DNA (unknown origin) at 15 uM by SPR assay. A digest of the protocol: (§1)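 Biotinylated 50-mer oligonucleotide, undamaged or εA-containing, immobilized on streptavidin-coated C1 chip (Biacore T100). Compound injected at 15 µM in 10 mM HEPES-KOH pH 7.6, 90 mM KCl, 0.05% surfactant P20 at 7°C; background-subtracted RU recorded over repeated 60 s injections.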
(In SPR one partner is held on a chip, and binding of the other changes the refractive index at the surface.)

The target of data set [3] is T1, DNA-3-methyladenine glycosylase. The data set can be described thus: Inhibition of human purified MPG pre-incubated with compound for 10 mins followed by addition of 1,N6 ethenoadenine containing 32P-labeled duplex oligonucleotide substrates at 20 uM by gel-based excision activity assay. A digest of the protocol: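 Purified hMPG (2.3 nM) pre-incubated 10 min at room temperature with 20 µM compound. Then 7 nM εA ³²P-duplex added, 10 min at 37°C, in 25 mM HEPES pH 7.9, 150 mM NaCl, BSA, DTT, 10% glycerol. Stopped 65°C, AP sites cut with 15 nM APE1/5 mM MgCl₂. Denaturing 20% PAGE, band densitometry.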

Data set [4] has the same target. Description: Inhibition of MPG in human HeLa cell extracts at 50 to 300 uM using 1,N6 ethenoadenine containing 32P-labeled duplex oligonucleotide substrates by gel-based excision activity assay. A digest of the protocol: (§2)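 Whole-cell extract (5 µg; A549 or HeLa, made with M-PER) pre-incubated with compound at 0, 50, 100, 200 and 300 µM for 10 min at room temperature. Then 3 nM εA ³²P-duplex substrate added; buffer and workup as for purified enzyme. Product bands on denaturing urea gel quantified as percent product formation, normalised to untreated samples.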

The target is the same in data set [5]. The data set can be described thus: Inhibition of MPG in human A549 cell extracts at 50 to 300 uM using 1,N6 ethenoadenine containing 32P-labeled duplex oligonucleotide substrates by gel-based excision activity assay. A digest of the protocol: as §2
Data set [6] has the same target. Description: Inhibition of MPG in human A549 cells assessed as reduction in DNA repair at 200 and 300 uM using ethenoadenine-containing M13mp18 plasmids by plasmid based in-cell repair assay. An outline of the steps:
(§3)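 Lesion plasmid built in vitro: M13mp18 with εA at the EcoRI site; cells in DMEM/10% FBS, compound at 0, 200 or 300 µM. Plasmid transfected into cells, then recovered after harvest. EcoRI digest tests the lesion site and SacI the internal control site. Repair scored by plaque formation.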

In data set [7] the target is N-glycosylase/DNA lyase (Homo sapiens) (UniProt O15527). The data set can be described thus: Inhibition of OGG1 (unknown origin) pre-incubated with compound for 10 mins followed by addition of […] containing 32P-labeled duplex oligonucleotide substrates at 20 to 40 uM by gel-based excision activity assay. An outline of the steps: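 Purified OGG1 pre-incubated with compound (0, 20, 40 µM) 10 min at room temperature. Products resolved on denaturing 20% polyacrylamide/7M urea gels; band intensities quantified.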

Data set [8] has the same target. Description: Inhibition of OGG1 in human A549 cells assessed as reduction in DNA repair at 200 and 300 uM using 8-oxodG-containing M13mp18 plasmids by plasmid based in-cell repair assay. A digest of the protocol: (§4)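 A549 or HeLa cells (DMEM, 10% FBS) treated with compound (0, 200, 300 µM) and transfected with in vitro–built 8-oxo-dG-containing M13mp18 plasmid (lesion at EcoRI site). Plasmids recovered, digested with EcoRI (lesion site) and SacI (internal control), and used for plaque formation to calculate repair.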

Data set [9] addresses DNA repair nuclease/redox regulator APEX1 (Homo sapiens) (UniProt P27695). The data set can be described thus: Inhibition of APE1 (unknown origin) pre-incubated with compound for 10 mins followed by addition of […] at 20 to 40 uM by gel-based excision activity assay.
Data set [10] relates to HeLa. The data set can be described thus: Toxicity against human HeLa cells assessed as reduction in cell viability at 0.2 to 1.4 mM after 72 hrs by MTT assay. It counts as cell-based. The note with it: 1400 µM. A digest of the protocol:
(§5)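 A549 or HeLa cells seeded at 2000 per well, treated next day for 72 h in triplicate with compound (0–2 mM). Then MTT 0.5 mg/mL for 4 h at 37°C, DMSO solubilization. Absorbance read at 570 nm minus 650 nm background; percent survival relative to untreated wells.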
On the technique in general: Tetrazolium dyes change colour on reduction, which living cells bring about.

The target in data set [11] is T1, DNA-3-methyladenine glycosylase. Description: Inhibition of MPG in human A549 cells assessed as reduction in DNA repair at 300 uM using ethenoadenine-containing M13mp18 plasmids by plasmid based in-cell repair assay. An outline of the steps:
as §3

The target is the same in data set [12]. Description: Inhibition of human purified MPG binding to immobilized ethenoadenine containing 5'-TCGAGGATCCTGAGCTCGAGTCGACGXTCGCGAATTCTGCGGATCCAAGC-3' duplex oligonucleotide at 40 uM by SPR assay. A digest of the protocol:
(§6)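 εA-containing 50-mer biotinylated and immobilised on a streptavidin C1 chip. 30 nM hMPG pre-mixed with compound (0, 5, 10, 20, 40 µM) and injected twice for 60 s each. Buffer: 10 mM HEPES-KOH pH 7.6, 90 mM KCl, 0.05% P20, 7°C. Inhibition taken as percent decrease in background-subtracted RU versus DMSO.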

Data set [13] has as its system A549. Description: Toxicity against human A549 cells assessed as reduction in cell viability at 0.2 to 1.4 mM after 72 hrs by MTT assay. It counts as cell-based. The note with it: a549, 72 h, 1400 µM. An outline of the steps:
as §5

The target of data set [14] is T1, DNA-3-methyladenine glycosylase. Description: Inhibition of MPG in human HeLa cells assessed as reduction in DNA repair at 200 and 300 uM using ethenoadenine-containing M13mp18 plasmids by plasmid based in-cell repair assay. A digest of the protocol: as §3
Data set [15] in a line: Binding affinity to 5'-TCGAGGATCCTGAGCTCGAGTCGACGXTCGCGAATTCTGCGGATCCAAGC-3' duplex oligonucleotide DNA (unknown origin) at 15 uM by SPR assay. A digest of the protocol:
as §1

In data set [16] the target is T1, DNA-3-methyladenine glycosylase. The data set can be described thus: Inhibition of human purified MPG binding to immobilized ethenoadenine containing 5'-TCGAGGATCCTGAGCTCGAGTCGACGXTCGCGAATTCTGCGGATCCAAGC-3' duplex oligonucleotide at 5 to 40 uM by SPR assay. An outline of the steps:
as §6

The target in data set [17] is N-glycosylase/DNA lyase (Homo sapiens) (UniProt O15527). The data set can be described thus: Inhibition of OGG1 in human HeLa cells assessed as reduction in DNA repair at 200 and 300 uM using 8-oxodG-containing M13mp18 plasmids by plasmid based in-cell repair assay. A digest of the protocol: as §4
Data set [18] concerns the target T1, DNA-3-methyladenine glycosylase. Description: Inhibition of MPG in human HeLa cells assessed as reduction in DNA repair at 300 uM using ethenoadenine-containing M13mp18 plasmids by plasmid based in-cell repair assay. A digest of the protocol:
as §3

Sequence of N-glycosylase/DNA lyase (Homo sapiens) (O15527 whole entry): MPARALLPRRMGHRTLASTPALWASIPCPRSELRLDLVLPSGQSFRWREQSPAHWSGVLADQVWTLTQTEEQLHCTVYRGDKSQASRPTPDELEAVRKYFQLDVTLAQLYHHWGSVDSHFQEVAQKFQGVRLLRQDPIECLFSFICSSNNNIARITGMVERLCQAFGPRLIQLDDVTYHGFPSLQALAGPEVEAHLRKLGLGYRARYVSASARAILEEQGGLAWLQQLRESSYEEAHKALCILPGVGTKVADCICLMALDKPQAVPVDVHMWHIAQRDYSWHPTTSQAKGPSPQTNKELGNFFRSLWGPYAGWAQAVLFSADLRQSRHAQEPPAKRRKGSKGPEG
T1 sequence (P29372 whole entry): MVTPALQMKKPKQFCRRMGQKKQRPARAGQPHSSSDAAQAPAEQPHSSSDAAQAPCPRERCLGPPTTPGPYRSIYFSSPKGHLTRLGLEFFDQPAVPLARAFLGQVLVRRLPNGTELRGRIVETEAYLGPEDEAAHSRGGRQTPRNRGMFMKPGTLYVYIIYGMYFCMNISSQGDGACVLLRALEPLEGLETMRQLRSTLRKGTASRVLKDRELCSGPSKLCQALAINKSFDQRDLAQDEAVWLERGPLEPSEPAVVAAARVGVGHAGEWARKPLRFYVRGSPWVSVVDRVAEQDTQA
Sequence of DNA repair nuclease/redox regulator APEX1 (Homo sapiens) (P27695 whole entry): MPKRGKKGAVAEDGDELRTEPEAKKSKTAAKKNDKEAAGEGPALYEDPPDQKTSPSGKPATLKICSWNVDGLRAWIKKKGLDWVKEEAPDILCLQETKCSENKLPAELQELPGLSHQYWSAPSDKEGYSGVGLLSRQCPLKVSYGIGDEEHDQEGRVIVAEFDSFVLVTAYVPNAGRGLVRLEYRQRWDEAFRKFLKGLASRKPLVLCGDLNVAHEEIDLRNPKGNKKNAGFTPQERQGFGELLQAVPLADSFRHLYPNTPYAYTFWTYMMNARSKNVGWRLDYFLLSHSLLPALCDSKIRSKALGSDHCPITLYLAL

As a reminder, the IC50 is the midpoint of a concentration-inhibition curve. For `O=C1c2c(O)ccc(O)c2C(=O)c2c(NCCNCCO)ccc(NCCNCCO)c21` [MITOXANTRONE HYDROCHLORIDE], in [1], the IC50 came to 2500 nM. Also, the outcome in data set [2] was Active.
By inhibition is commonly meant the relative decrease from the control value, in per cent. Turning to `O=C(O)/C=C/c1ccc(O)c(O)c1`, the inhibition in data set [3] is 0%.
Still for that read-out and setting: for `O=c1c(O)c(-c2ccc(O)cc2)oc2cc(O)cc(O)c12` the value was 25%.
`O=C(O)C1=CC(=C(c2ccc(O)c(C(=O)O)c2)c2ccc(O)c(C(=O)O)c2)C=CC1=O` [AURINTRICARBOXYLIC ACID]: the IC50 in data set [1] is 200 nM.
`O=c1c(O)c(-c2ccc(O)c(O)c2)oc2cc(O)cc(O)c12`: the inhibition result in data set [4] and in [5] was “inactive” in each case. For the same molecule, the inhibition in [3] is 38% and 44%.
In the case of `O=C/C=C/c1ccccc1`, the inhibition in data set [3] came to 0%.
On to `O.O=c1c(O)c(-c2ccc(O)cc2O)oc2cc(O)cc(O)c12`, for which the inhibition result was “Dose-dependent effect” in data set [6]; “Dose-dependent effect” in data set [4]; “Dose-dependent effect” in data set [5]; 50% in [11]; 81% in [3]; “Dose-dependent effect” in data set [14]. Also, the inhibition in data set [18] worked out at 50%. Besides, the inhibition entry in data set [7], in [8], in data set [9] and in data set [17] was “inactive” each time. Also, the IC50 in [1] is 2600 nM; in data set [16], 12000 nM. Moreover, the Activity entry in data set [10] and in data set [13] was “Non-toxic” throughout. Moreover, in data set [12], the inhibition result was “Active”. The result in data set [15] and in data set [2] was inactive.
As to `O=c1c(O)c(-c2cc(O)c(O)c(O)c2)oc2cc(O)cc(O)c12`, the inhibition in [3] is 36%.
Take `Cc1cc2c(C(C)C)c(O)c(O)c(C=O)c2c(O)c1-c1c(C)cc2c(C(C)C)c(O)c(O)c(C=O)c2c1O` [GOSSYPOL]: the IC50 in data set [1] is 3000 nM. Further, the result in data set [2] was Active.
